From ChEMBL document CHEMBL1138222, “9-Benzylidene-naphtho[2,3-b]thiophen-4-ones as novel antimicrotubule agents-synthesis, antiproliferative activity, and inhibition of tubulin polymerization” (J Med Chem, 2006)
Activity calls are given as the source filed them. The calls are words filed in the database; no cut-off is given here.

Key:
K562 = experiment: Antiproliferative activity against human K562 cell line; assay type: functional, cell-based
Tubulin = Tubulin (Sus scrofa, UniProt P02554+P02550); experiment: Inhibition of tubulin polymerization in porcine brain
SK-OV-3 = experiment: Antiproliferative activity against SKOV3 cells by XTT assay after 48 hrs; assay type: functional, cell-based; settings: Homo sapiens, SK-OV-3, 48 h
Summary of the method: (§1)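 Tumour cell lines were seeded at 1 × 10^3 to 8 × 10^4 cells/well for logarithmic growth and exposed to a concentration series for 48 h. Proliferation was read as cellular metabolic activity by XTT. IC50 came from dose-response curves by nonlinear regression, with at least two replicates.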

RKO [1] = experiment: Antiproliferative activity against RKO cells by XTT assay after 48 hrs; assay type: functional, cell-based; settings: Homo sapiens
Summary of the method: (§2)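 RKO colon adenocarcinoma cells carry an ecdysone-inducible p27kip1 vector. On day 1 they were plated with 3 µM ponasterone A (induced, 2 × 10^4 cells/well) or without it (not induced, 6 × 10^3 cells/well) and held 24 h at 37 °C. Compound or DMSO control was then added for 48 h at 37 °C, followed by a standard XTT read-out.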

SF-268 = experiment: Antiproliferative activity against SF268 cells by XTT assay after 48 hrs; assay type: functional, cell-based; settings: Homo sapiens, SF-268, 48 h; summary of the method: as §1
[2] = Antiproliferative activity against KB/HeLa cells by XTT assay after 48 hrs; assay type: functional, cell-based; settings: Homo sapiens; summary of the method: as §1
NCI-H460 = experiment: Antiproliferative activity against NCI-H460 cells by XTT assay after 48 hrs; assay type: functional, cell-based; settings: Homo sapiens, NCI-H460, 48 h; summary of the method: as §1
RKO [3] = experiment: Antiproliferative activity against RKO cells with ectopic-induced p27kip1-expression by XTT assay after 48 hrs; assay type: functional, cell-based; settings: Homo sapiens; summary of the method: as §2
[4] = Cell cycle arrest in KB/HeLa cells by accumulation at S phase at 31.6 nM; assay type: functional, cell-based; settings: Homo sapiens
Summary of the method: (§3)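 Subconfluent KB/HeLa cells were treated with a concentration series for 24 h at 37 °C, then detached and fixed in 70% ethanol. DNA was stained with propidium iodide alongside RNase digestion and measured by flow cytometry. Phase fractions came from cell-cycle modelling software, and IC50 from nonlinear regression.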

[5] = Cell cycle arrest in KB/HeLa cells by accumulation at G2/M phase at 100 nM; assay type: functional, cell-based; settings: Homo sapiens; summary of the method: as §3
[6] = Cell cycle arrest in KB/HeLa cells by accumulation at G1 phase at 100 nM; assay type: functional, cell-based; settings: Homo sapiens; summary of the method: as §3
[7] = Cell cycle arrest in KB/HeLa cells by accumulation at S phase at 0.3 nM; assay type: functional, cell-based; settings: Homo sapiens; summary of the method: as §3
[8] = Cell cycle arrest in KB/HeLa cells by accumulation at G1 phase at 316 nM; assay type: functional, cell-based; settings: Homo sapiens; summary of the method: as §3
[9] = Cell cycle arrest in KB/HeLa cells by accumulation at G2/M phase at 10 nM; assay type: functional, cell-based; settings: Homo sapiens; summary of the method: as §3
[10] = Cell cycle arrest in KB/HeLa cells by accumulation at G2/M phase at 31.6 nM; assay type: functional, cell-based; settings: Homo sapiens; summary of the method: as §3
[11] = Cell cycle arrest in KB/HeLa cells by accumulation at S phase at 316 nM; assay type: functional, cell-based; settings: Homo sapiens; summary of the method: as §3
[12] = Cell cycle arrest in KB/HeLa cells by accumulation at G1 phase at 31.6 nM; assay type: functional, cell-based; settings: Homo sapiens; summary of the method: as §3
[13] = Cell cycle arrest in KB/HeLa cells by accumulation at G1 phase at 1 nM; assay type: functional, cell-based; settings: Homo sapiens; summary of the method: as §3
[14] = Cell cycle arrest in KB/HeLa cells by accumulation at G2/M phase at 0.3 nM; assay type: functional, cell-based; settings: Homo sapiens; summary of the method: as §3
[15] = Cell cycle arrest in KB/HeLa cells by accumulation at G2/M phase; assay type: functional, cell-based; settings: Homo sapiens; summary of the method: as §3
[16] = Cell cycle arrest in KB/HeLa cells by accumulation at G1 phase at 0.3 nM; assay type: functional, cell-based; settings: Homo sapiens; summary of the method: as §3
[17] = Cell cycle arrest in KB/HeLa cells by accumulation at S phase at 3.16 nM; assay type: functional, cell-based; settings: Homo sapiens; summary of the method: as §3
[18] = Cell cycle arrest in KB/HeLa cells by accumulation at S phase at 100 nM; assay type: functional, cell-based; settings: Homo sapiens; summary of the method: as §3
[19] = Cell cycle arrest in KB/HeLa cells by accumulation at G1 phase at 10 nM; assay type: functional, cell-based; settings: Homo sapiens; summary of the method: as §3
[20] = Cell cycle arrest in KB/HeLa cells by accumulation at G1 phase at 3.16 nM; assay type: functional, cell-based; settings: Homo sapiens; summary of the method: as §3
[21] = Cell cycle arrest in KB/HeLa cells by accumulation at G2/M phase at 316 nM; assay type: functional, cell-based; settings: Homo sapiens; summary of the method: as §3
[22] = Cell cycle arrest in KB/HeLa cells by accumulation at S phase at 1 nM; assay type: functional, cell-based; settings: Homo sapiens; summary of the method: as §3
[23] = Cell cycle arrest in KB/HeLa cells by accumulation at S phase at 10 nM; assay type: functional, cell-based; settings: Homo sapiens; summary of the method: as §3
[24] = Cell cycle arrest in KB/HeLa cells by accumulation at G2/M phase at 1 nM; assay type: functional, cell-based; settings: Homo sapiens; summary of the method: as §3
cells = settings: Rattus norvegicus, LT12, 48 h
Tubulin (Homo sapiens) [25] = molecular target: T1, Tubulin (Homo sapiens) (UniProt P68371+Q9H4B7+P0DPH7+P68366+Q13509+Q71U36+P04350+Q3ZCM7+P07437+P68363+Q9BQE3+Q6PEY2+Q13885+Q9BVA1+Q9BUF5); experiment: Displacement of [3H]paclitaxel from tubulin by SPA assay; assay type: protein-complex assay
MDR = experiment: Antiproliferative activity against LT12 MDR cells by XTT assay after 48 hrs; assay type: functional, cell-based; settings: Rattus norvegicus; summary of the method: as §1
L1210 [26] = experiment: Antiproliferative activity against L1210 VCR cells by XTT assay after 48 hrs; assay type: functional, cell-based; settings: Mus musculus, L1210, 48 h; summary of the method: as §1
P388 [27] = experiment: Antiproliferative activity against P388 cells by XTT assay after 48 hrs; assay type: functional, cell-based; settings: Mus musculus, P388, 48 h; summary of the method: as §1
P388 [28] = experiment: Antiproliferative activity against P388 ADR cells by XTT assay after 48 hrs; assay type: functional, cell-based; settings: Mus musculus, P388, 48 h; summary of the method: as §1
L1210 [29] = experiment: Antiproliferative activity against L1210 cells by XTT assay after 48 hrs; assay type: functional, cell-based; settings: Mus musculus, L1210, 48 h; summary of the method: as §1
Tubulin (Homo sapiens) [30] = molecular target: T1, Tubulin (Homo sapiens); experiment: Displacement of [3H]colchicine from tubulin by SPA assay; assay type: protein-complex assay

In the case of COc1cc(/C=C2/c3ccccc3C(=O)c3ccsc32)cc(OC)c1OC, the IC50 (K562) is reported as 0.6 µM and the IC50 (Tubulin) is reported as 7.4 µM.

For COc1ccc(/C=C2/c3ccccc3C(=O)c3ccsc32)cc1OC, the IC50 (K562) was 0.32 µM.

For COc1ccc(C(=O)Oc2c3ccccc3cc3sccc23)cc1, the IC50 (K562) was greater than 90 µM and the IC50 (Tubulin) was greater than 10 µM.

For COc1ccc(CCOc2c3ccccc3cc3sccc23)cc1, the IC50 (K562) was 5.3 µM and the IC50 (Tubulin) was greater than 10 µM.

With c1ccc(COc2c3ccccc3cc3sccc23)cc1 the IC50 (K562) was 2.38 µM.

COc1ccc(COc2c3ccccc3cc3sccc23)cc1 gave an IC50 (SK-OV-3) of 0.27 µM, an IC50 (RKO [1]) of 0.28 µM and an IC50 (SF-268) of 0.43 µM. It also gave an IC50 [2] of 0.47 µM, an IC50 (K562) of 0.25 µM and an IC50 (NCI-H460) of 0.98 µM. The IC50 (Tubulin) was 1.52 µM and the IC50 (RKO [3]) was greater than 9 µM.

With O=C1c2ccccc2Cc2sccc21 the IC50 (K562) was 7 µM.

COc1ccc(/C=C2/c3ccccc3C(=O)c3ccsc32)cc1O showed an IC50 (K562) of 0.23 µM and an IC50 (Tubulin) of 1.4 µM.

COc1cc2c(c(OC)c1OC)-c1ccc(OC)c(=O)cc1[C@@H](NC(C)=O)CC2 [COLCHICINE] gave an Activity [4] of 11.9%, an Activity [5] of 94.7% and an Activity [6] of 0.3%. The Activity [7] was 26.6%, the Activity [8] was 0.3% and the Activity [9] was 32.1%. The Activity [10] was 87.6%, the Activity [11] was 5.2% and the Activity [12] was 0.5%. It also gave an Activity [13] of 64.7%, an Activity [14] of 10.1% and an EC50 [15] of 0.014 µM. For the same compound, the Activity [16] was 63.3%, the Activity [17] was 25.1% and the IC50 [2] was 0.03 µM. It also gave an Activity [18] of 5.1%, an Activity [19] of 32.2% and an IC50 (RKO [3]) greater than 10 µM. For the same compound, the Activity [20] was 64.3%, the Activity [21] was 94.5% and the Activity [22] was 25.4%. It also gave an Activity [23] of 35.7% and an Activity [24] of 10%.

In the case of COc1ccc(/C=C2/c3ccccc3C(=O)c3ccsc32)c(OC)c1O, the IC50 (cells) is reported as 0.18 µM, the Activity (Tubulin (Homo sapiens) [25]) is reported as “inactive” and the IC50 (MDR) is reported as 0.19 µM. It also gave an IC50 (SK-OV-3) of 0.04 µM, an IC50 (L1210 [26]) of 0.17 µM and an IC50 (P388 [27]) of 0.14 µM. For the same compound, the IC50 (RKO [1]) was 0.04 µM, the IC50 (SF-268) was 0.05 µM and the IC50 (P388 [28]) was 0.16 µM. The IC50 (L1210 [29]) was 0.13 µM, the IC50 [2] was 0.19 µM and the IC50 (K562) was 0.08 µM. For the same compound, the IC50 (NCI-H460) was 0.28 µM, the Activity (Tubulin (Homo sapiens) [30]) was 0.29 µM and the IC50 (Tubulin) was 0.5 µM. For the same compound, the IC50 (RKO [3]) was greater than 9 µM.

Work on COc1ccc(/C=C2/c3ccccc3C(=O)c3ccsc32)c(O)c1 yielded an IC50 (K562) of 0.23 µM and an IC50 (Tubulin) of 0.77 µM.

Compound Cn1cc(/C=C2/c3ccccc3C(=O)c3ccsc32)c2ccccc21 has an IC50 (K562) of 0.25 µM.

COc1ccc2[nH]cc(/C=C3/c4ccccc4C(=O)c4ccsc43)c2c1 showed an IC50 (K562) of 0.24 µM.

Work on O=C1c2ccccc2/C(=C/c2cccs2)c2sccc21 yielded an IC50 (K562) of 0.39 µM and an IC50 (Tubulin) of 1.34 µM.

For O=C1c2ccccc2/C(=C/c2ccccc2)c2sccc21, the IC50 (K562) was 0.33 µM and the IC50 (Tubulin) was 6.2 µM.

For CC[C@]1(O)C[C@@H]2CN(CCc3c([nH]c4ccccc34)[C@@](C(=O)OC)(c3cc4c(cc3OC)N(C)[C@H]3[C@@](O)(C(N)=O)[C@H](O)[C@]5(CC)C=CCN6CC[C@]43[C@@H]65)C2)C1 [VINDESINE], the IC50 (cells) was 0.001 µM, the IC50 (MDR) was 0.26 µM and the IC50 (L1210 [26]) was greater than 5 µM. For the same compound, the IC50 (P388 [27]) was 0.01 µM and the IC50 (P388 [28]) was 1.1 µM.
